Test results as given in ChEMBL document CHEMBL2034828, “Synthesis of β(1,3) oligoglucans exhibiting a Dectin-1 binding affinity and their biological evaluation” (Bioorg Med Chem, 2012).
Activity calls are given as the source filed them. No cut-off for these calls is given here.

Key:
[1] = target: T1, C-type lectin domain family 7 member A (Mus musculus) (UniProt Q6QLQ4); assay: Inhibition of mouse N-terminal hexahistidine-tagged C-type lectin domain of Dectin-1 expressed in Escherichia coli BL21 (DE3) binding to solid-supported schizophyllan pretreated for 30 mins prior SPG addition measured after 1 hr by competitive ELISA relative to SPG
T1 sequence (whole entry): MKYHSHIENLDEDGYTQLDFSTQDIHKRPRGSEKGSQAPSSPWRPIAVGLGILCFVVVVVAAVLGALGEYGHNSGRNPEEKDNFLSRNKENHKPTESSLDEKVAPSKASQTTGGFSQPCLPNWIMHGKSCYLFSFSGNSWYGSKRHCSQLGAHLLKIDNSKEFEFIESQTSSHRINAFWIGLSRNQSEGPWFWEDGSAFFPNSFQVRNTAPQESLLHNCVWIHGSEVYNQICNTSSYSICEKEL

[2] = target: T2, C-type lectin domain family 7 member A (Homo sapiens) (UniProt Q9BXN2); assay: Agonist activity at Dectin-1 expressed in human 293T cells assessed as LPS-mediated NF-kappaB activation after 6 hrs by dual luciferase reporter gene assay; format: functional, cell-based
T2 sequence (whole entry): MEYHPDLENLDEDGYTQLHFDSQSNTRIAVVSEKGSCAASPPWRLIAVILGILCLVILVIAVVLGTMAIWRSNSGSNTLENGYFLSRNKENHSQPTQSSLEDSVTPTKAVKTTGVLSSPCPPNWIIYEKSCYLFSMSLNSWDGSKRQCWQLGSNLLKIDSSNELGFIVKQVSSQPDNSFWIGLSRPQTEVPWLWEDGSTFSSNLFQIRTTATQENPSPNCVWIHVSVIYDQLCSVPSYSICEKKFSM
Method in brief: (§1)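 293T cells were plated at 1 × 10⁴ cells/well in DMEM with 10% FBS for 20 h at 37 °C, 5% CO₂. They were then lipofected for 18 h. Dectin-1 wells received Dectin-1A, CARD9 and Bcl10 plasmids; TLR4 wells received TLR4 and MD-2 plasmids. Both received NF-κB-RE firefly and TK-Renilla reporters. Cells were stimulated 6 h with oligosaccharides, SPG, or oligosaccharides plus LPS. Read-out was the firefly/Renilla dual-luciferase ratio.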

[3] = target: Toll-like receptor 4 (Homo sapiens) (UniProt O00206); assay: Agonist activity at TLR4 expressed in human 293T cells assessed as LPS-mediated NF-kappaB activation after 6 hrs by dual luciferase reporter gene assay; format: functional, cell-based; method in brief: as §1
Sequence of Toll-like receptor 4 (Homo sapiens) (O00206 whole entry, the tested form may be a part): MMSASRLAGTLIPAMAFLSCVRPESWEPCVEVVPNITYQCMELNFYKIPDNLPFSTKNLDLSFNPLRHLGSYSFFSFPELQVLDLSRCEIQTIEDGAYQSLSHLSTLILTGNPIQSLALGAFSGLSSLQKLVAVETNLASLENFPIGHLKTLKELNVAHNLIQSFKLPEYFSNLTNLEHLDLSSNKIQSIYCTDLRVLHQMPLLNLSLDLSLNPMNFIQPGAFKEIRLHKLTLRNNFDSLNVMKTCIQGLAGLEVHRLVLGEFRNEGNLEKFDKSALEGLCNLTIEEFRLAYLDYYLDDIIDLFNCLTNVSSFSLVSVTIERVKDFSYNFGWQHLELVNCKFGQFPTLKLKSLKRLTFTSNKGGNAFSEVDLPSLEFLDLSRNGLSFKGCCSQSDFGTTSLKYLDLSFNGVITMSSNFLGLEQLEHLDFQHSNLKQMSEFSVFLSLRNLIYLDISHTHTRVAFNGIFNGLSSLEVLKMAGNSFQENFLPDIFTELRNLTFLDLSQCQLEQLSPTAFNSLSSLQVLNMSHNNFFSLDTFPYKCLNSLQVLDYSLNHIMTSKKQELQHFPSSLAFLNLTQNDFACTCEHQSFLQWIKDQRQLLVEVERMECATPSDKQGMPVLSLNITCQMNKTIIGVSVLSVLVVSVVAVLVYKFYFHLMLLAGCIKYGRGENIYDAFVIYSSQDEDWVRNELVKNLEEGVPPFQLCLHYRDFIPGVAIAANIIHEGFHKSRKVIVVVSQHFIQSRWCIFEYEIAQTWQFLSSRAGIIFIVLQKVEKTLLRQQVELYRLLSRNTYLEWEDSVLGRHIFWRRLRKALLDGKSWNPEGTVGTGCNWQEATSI

[4] = target: T1, C-type lectin domain family 7 member A (Mus musculus); assay: Binding affinity to mouse N-terminal hexahistidine-tagged C-type lectin domain of Dectin-1 expressed in Escherichia coli BL21 (DE3) by STD-NMR analysis
Method in brief: (§2)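 Protein was mouse Dectin-1 CTLD (Gly113–Leu244) with an N-terminal His6 tag and thrombin site, expressed in E. coli BL21(DE3)codonplus in LB. Expression was induced 6 h at 37 °C. Inclusion bodies were solubilized in 8 M urea, 50 mM Tris-HCl pH 8.0, 50 mM NaCl. Protein was refolded 16 h at 4 °C by dilution into 200 mM Tris-HCl pH 8.0, 0.4 M L-arginine, 5.0 mM GSH, 0.5 mM GSSG, then purified. Ligand was titrated at 0–25 molar equivalents with ¹H NMR monitoring.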

[5] = target: T1, C-type lectin domain family 7 member A (Mus musculus); assay: Binding affinity to mouse N-terminal hexahistidine-tagged C-type lectin domain of Dectin-1 expressed in Escherichia coli BL21 (DE3) by measuring saturation transfer difference amplification factor; method in brief: as §2

Structure (SMILES)	Activity [1]	Activity [2]	Activity [3]	fold change (FC) [1]	Activity [4]	Activity [5]
NCCCCCCO[C@@H]1O[C@H](CO)[C@@H](O)[C@H](O[C@@H]2O[C@H](CO)[C@@H](O)[C@H](O[C@@H]3O[C@H](CO)[C@@H](O)[C@H](O[C@@H]4O[C@H](CO)[C@@H](O)[C@H](O[C@@H]5O[C@H](CO)[C@@H](O)[C@H](O[C@@H]6O[C@H](CO)[C@@H](O)[C@H](O[C@@H]7O[C@H](CO)[C@@H](O)[C@H](O[C@@H]8O[C@H](CO)[C@@H](O)[C@H](O[C@@H]9O[C@H](CO)[C@@H](O)[C@H](O[C@@H]%10O[C@H](CO)[C@@H](O)[C@H](O[C@@H]%11O[C@H](CO)[C@@H](O)[C@H](O[C@@H]%12O[C@H](CO)[C@@H](O)[C@H](O[C@@H]%13O[C@H](CO)[C@@H](O)[C@H](O[C@@H]%14O[C@H](CO)[C@@H](O)[C@H](O[C@@H]%15O[C@H](CO)[C@@H](O)[C@H](O[C@@H]%16O[C@H](CO)[C@@H](O)[C@H](O)[C@H]%16O)[C@H]%15O)[C@H]%14O)[C@H]%13O)[C@H]%12O)[C@H]%11O)[C@H]%10O)[C@H]9O)[C@H]8O)[C@H]7O)[C@H]6O)[C@H]5O)[C@H]4O)[C@H]3O)[C@H]2O)[C@H]1O		Active	inactive	10	Active	Active
NCCCCCCO[C@@H]1O[C@H](CO)[C@@H](O)[C@H](O[C@@H]2O[C@H](CO)[C@@H](O)[C@H](O[C@@H]3O[C@H](CO)[C@@H](O)[C@H](O[C@@H]4O[C@H](CO)[C@@H](O)[C@H](O[C@@H]5O[C@H](CO)[C@@H](O)[C@H](O[C@@H]6O[C@H](CO)[C@@H](O)[C@H](O[C@@H]7O[C@H](CO)[C@@H](O)[C@H](O[C@@H]8O[C@H](CO)[C@@H](O)[C@H](O[C@@H]9O[C@H](CO)[C@@H](O)[C@H](O[C@@H]%10O[C@H](CO[C@@H]%11O[C@H](CO)[C@@H](O)[C@H](O)[C@H]%11O)[C@@H](O)[C@H](O[C@@H]%11O[C@H](CO)[C@@H](O)[C@H](O[C@@H]%12O[C@H](CO)[C@@H](O)[C@H](O)[C@H]%12O)[C@H]%11O)[C@H]%10O)[C@H]9O)[C@H]8O)[C@H]7O)[C@H]6O)[C@H]5O)[C@H]4O)[C@H]3O)[C@H]2O)[C@H]1O	inactive	inactive				
NCCCCCCO[C@@H]1O[C@H](CO)[C@@H](O)[C@H](O[C@@H]2O[C@H](CO)[C@@H](O)[C@H](O[C@@H]3O[C@H](CO)[C@@H](O)[C@H](O[C@@H]4O[C@H](CO)[C@@H](O)[C@H](O[C@@H]5O[C@H](CO)[C@@H](O)[C@H](O[C@@H]6O[C@H](CO)[C@@H](O)[C@H](O[C@@H]7O[C@H](CO)[C@@H](O)[C@H](O[C@@H]8O[C@H](CO)[C@@H](O)[C@H](O[C@@H]9O[C@H](CO)[C@@H](O)[C@H](O[C@@H]%10O[C@H](CO)[C@@H](O)[C@H](O[C@@H]%11O[C@H](CO)[C@@H](O)[C@H](O[C@@H]%12O[C@H](CO)[C@@H](O)[C@H](O[C@@H]%13O[C@H](CO)[C@@H](O)[C@H](O[C@@H]%14O[C@H](CO[C@@H]%15O[C@H](CO)[C@@H](O)[C@H](O)[C@H]%15O)[C@@H](O)[C@H](O[C@@H]%15O[C@H](CO)[C@@H](O)[C@H](O[C@@H]%16O[C@H](CO)[C@@H](O)[C@H](O)[C@H]%16O)[C@H]%15O)[C@H]%14O)[C@H]%13O)[C@H]%12O)[C@H]%11O)[C@H]%10O)[C@H]9O)[C@H]8O)[C@H]7O)[C@H]6O)[C@H]5O)[C@H]4O)[C@H]3O)[C@H]2O)[C@H]1O		Active		10		

More lines, now with the values ahead:

Activity [1]	Activity [2]	Activity [3]	fold change (FC) [1]	Activity [4]	Activity [5]	Structure (SMILES)
inactive	inactive	inactive				NCCCCCCO[C@@H]1O[C@H](CO)[C@@H](O)[C@H](O[C@@H]2O[C@H](CO)[C@@H](O)[C@H](O[C@@H]3O[C@H](CO)[C@@H](O)[C@H](O[C@@H]4O[C@H](CO)[C@@H](O)[C@H](O[C@@H]5O[C@H](CO)[C@@H](O)[C@H](O[C@@H]6O[C@H](CO)[C@@H](O)[C@H](O[C@@H]7O[C@H](CO)[C@@H](O)[C@H](O[C@@H]8O[C@H](CO)[C@@H](O)[C@H](O[C@@H]9O[C@H](CO)[C@@H](O)[C@H](O[C@@H]%10O[C@H](CO)[C@@H](O)[C@H](O[C@@H]%11O[C@H](CO)[C@@H](O)[C@H](O[C@@H]%12O[C@H](CO)[C@@H](O)[C@H](O)[C@H]%12O)[C@H]%11O)[C@H]%10O)[C@H]9O)[C@H]8O)[C@H]7O)[C@H]6O)[C@H]5O)[C@H]4O)[C@H]3O)[C@H]2O)[C@H]1O
inactive	inactive					NCCCCCCO[C@@H]1O[C@H](CO)[C@@H](O)[C@H](O[C@@H]2O[C@H](CO)[C@@H](O)[C@H](O[C@@H]3O[C@H](CO)[C@@H](O)[C@H](O[C@@H]4O[C@H](CO)[C@@H](O)[C@H](O[C@@H]5O[C@H](CO)[C@@H](O)[C@H](O[C@@H]6O[C@H](CO[C@@H]7O[C@H](CO)[C@@H](O)[C@H](O)[C@H]7O)[C@@H](O)[C@H](O[C@@H]7O[C@H](CO)[C@@H](O)[C@H](O[C@@H]8O[C@H](CO)[C@@H](O)[C@H](O)[C@H]8O)[C@H]7O)[C@H]6O)[C@H]5O)[C@H]4O)[C@H]3O)[C@H]2O)[C@H]1O
inactive	inactive	inactive				NCCCCCCO[C@@H]1O[C@H](CO)[C@@H](O)[C@H](O[C@@H]2O[C@H](CO)[C@@H](O)[C@H](O[C@@H]3O[C@H](CO)[C@@H](O)[C@H](O[C@@H]4O[C@H](CO)[C@@H](O)[C@H](O[C@@H]5O[C@H](CO)[C@@H](O)[C@H](O[C@@H]6O[C@H](CO)[C@@H](O)[C@H](O[C@@H]7O[C@H](CO)[C@@H](O)[C@H](O[C@@H]8O[C@H](CO)[C@@H](O)[C@H](O)[C@H]8O)[C@H]7O)[C@H]6O)[C@H]5O)[C@H]4O)[C@H]3O)[C@H]2O)[C@H]1O
